Shown are actives, neighbours in structure and some others; about 2.9% of the full set was active somewhere.
DENV2 CPE rescue = protects cells from dengue virus 2 cytopathic effect; 350,000 compounds, 1.7% hits; AID 651640; CPE inhibition, % at 9.99 µM; DENV2-infected cells, cytopathic effect rescue, plate reader; in the data active = CPE inhibition above about 20%, passing the limit was not always enough; inconclusive = no clear call, values can overlap the other calls; tested in BHK-21 cells
SIRT5 block = inhibitors of human sirtuin-5 desuccinylase; Q9NXA8; Purified SirT5, succinyl-peptide AMC, trypsin-coupled fluorescence; inhibition, % at 15 µM; 330,000 compounds, 1.1% hits; AID 652115; in the data active = inhibition above about 15%; inconclusive = no clear call, values can overlap the other calls
Target sequence (Q9NXA8 whole entry, looked up): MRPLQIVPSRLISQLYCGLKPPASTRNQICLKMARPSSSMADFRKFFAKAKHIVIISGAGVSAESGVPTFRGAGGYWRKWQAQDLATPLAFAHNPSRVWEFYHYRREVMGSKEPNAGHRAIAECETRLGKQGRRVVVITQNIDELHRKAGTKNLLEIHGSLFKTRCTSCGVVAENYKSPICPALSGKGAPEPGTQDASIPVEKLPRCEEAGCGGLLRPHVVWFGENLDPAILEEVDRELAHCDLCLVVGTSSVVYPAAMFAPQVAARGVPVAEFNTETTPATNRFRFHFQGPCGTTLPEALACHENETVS
S100A4 MyoIIA = blocks human S100A4 binding to myosin IIA peptide; S100A4/TAMRA-MyoIIA peptide fluorescence polarization; inhibition, % at 10.7 µM; 360,000 compounds, 0.14% hits; AID 652163;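 active = mean inhibition of at least 70% across replicates, with every replicate also reaching that level; inconclusive = mean inhibition reaches 70% but some replicates fall short; inactive = mean inhibition below 70%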
Target sequence (P26447 whole entry, looked up): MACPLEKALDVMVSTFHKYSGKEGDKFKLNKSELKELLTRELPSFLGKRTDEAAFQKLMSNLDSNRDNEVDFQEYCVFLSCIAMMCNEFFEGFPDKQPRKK
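Test system – S100A4 monomer (human) · Compound – single-point compound testing · Schedule – 5 min incubation before reading · Probe or stimulus – TAMRA-labelled myosin IIA heavy-chain peptide probe, 5 nM · Benchmarks – neutral control DMSO, positive control TFP · Medium – Calcium-containing HEPES buffer, pH 7.2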
CAL PDZ FP-1 = blocks peptide binding to the human CAL PDZ domain; AID 602252; 300,000 compounds, 0.92% hits; purified CAL PDZ, TMR-peptide fluorescence polarization, 1 h; inhibition, % at 24.9 µM; Q9HD26;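 active = mean inhibition of at least 30% with at least half of replicates also reaching 30%; inconclusive = no clear call, values can overlap the other calls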
CAL PDZ FP-2 = inhibitors of human CAL PDZ peptide binding. purified CAL PDZ, TMR-peptide fluorescence polarization, 1 h. inhibition, % at 20 µM. 330,000 compounds, 0.02% hits. AID 504414;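 active = highest replicate inhibition of at least 40%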
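material = purified tagged CAL PDZ domain construct (CerCALP) | buffer or medium = sodium phosphate/NaCl buffer pH 7.4 with TCEP, IgG, Thesit | reagent = TMR-labelled reporter peptide T*-PRC34 bound in PDZ groove | incubation = 1 h room-temperature incubation prior to read | measured by = fluorescence polarization (mP) | evaluation = percent inhibition from loss of millipolarization | control set = unlabelled peptide and DMSO controls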
ERAP1 HTS inh = blocks human ERAP1 aminopeptidase activity; recombinant ERAP1, Leu-AMC fluorescence, 60 min; inhibition, % at 10.7 µM; 340,000 compounds, 0.15% hits; AID 652197;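 active = mean replicate inhibition of at least 30%, or all replicates individually reaching that 30% level; inactive = mean below 30% and not every replicate reaching it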
A number is an active result; n = inactive; u = inconclusive; x = no result given; + = active, no number; ! = a repeat was not active.

SMILES | DENV2 CPE rescue | SIRT5 block | S100A4 MyoIIA | CAL PDZ FP-1 | CAL PDZ FP-2 | ERAP1 HTS inh
Cc1ccc(C(C)C)cc1OCCn1cncn1 | n | n | n | 66.3 | x | n
CC1(C)CC2(CCCN(CC(O)(c3ccccc3)c3ccccc3)C2)CCO1 (stereo unspecified) | n | n | n | 86 | n | n
O=C(C1CC1)N1CC(=O)N2[C@H](C1)[C@H](c1ccc(C#Cc3cccc(F)c3)cc1)[C@@H]2CO | n | n | n | x | x | n
C[C@@H]1CN([C@@H](C)CO)C(=O)CCCn2cc(nn2)CO[C@@H]1CN(C)C(=O)Nc1ccnc(N2CCOCC2)c1 | n | n | n | x | x | n
CCc1cc(CNC(=O)CCc2nnc(CCCc3ccccc3)o2)on1 | n | 19.5 | n | n | n | n
CCN(c1ccccc1)c1cc(C)nc2nc(C)nn12 | n | n | n | x | n | n
O=C(C[C@@H]1CC[C@@H]2[C@H](COC[C@H](O)CN2CC2CCCCC2)O1)NCc1ccc(Cl)cc1 | n | n | n | x | x | n
C[C@@H]1CN([C@H](C)CO)C(=O)c2cc(C#CCN(C)C)cnc2O[C@H]1CN(C)Cc1ccccc1 | n | n | n | x | x | n
C[C@H](CO)N1C[C@H](C)[C@H](CN(C)Cc2ccc(-c3ccccc3)cc2)Oc2cc(C#C[C@@H](C)O)ccc2S1(=O)=O | n | 25 | n | x | x | n
CC(C)(C)OC(=O)N1CCC(NC(=O)c2nc[nH]c2C(=O)NCC(=O)OCc2ccccc2)CC1 | 38 | x | n | n | n | x
Cc1ccc(S(=O)(=O)N(C)C[C@H]2Oc3ccc(NC(=O)C4CCCCC4)cc3C(=O)N([C@@H](C)CO)C[C@H]2C)cc1 | n | n | n | x | x | n
C[C@H](CO)N1C[C@H](C)[C@@H](CN(C)S(=O)(=O)c2ccc(F)cc2)OCCCC[C@H](C)Oc2ccc(NC(=O)c3ccncc3)cc2C1=O | n | n | n | x | x | n
COc1cccc(-c2ccc3c(c2)[C@H]2[C@H](CCN2S(=O)(=O)c2ccccc2C)[C@@H](CO)N3)c1 | n | n | n | x | x | n
CCCCn1c(N)c(N(CCC(C)C)C(=O)c2cc(-c3ccco3)nc3ccccc23)c(=O)[nH]c1=O | n | n | n | n | n | n
COCC(=O)N1[C@H](CO)[C@H]2c3ccccc3N(C(=O)c3cccc(OC)c3)C[C@H]21 | 54.9 | n | n | x | x | n
O=C(C[C@H]1C[C@H]2c3cc(NS(=O)(=O)c4ccc(F)cc4)ccc3O[C@H]2[C@@H](CO)O1)N1CCCCC1 | x | n | n | x | x | n
NC(=O)NCC(=O)N1CCC(C(O)(c2ccccc2)c2ccccc2)CC1 | n | n | n | 79 | n | n
O=C(C[C@@H]1C[C@H]2c3cc(NC(=O)NC4CCCCC4)ccc3O[C@H]2[C@@H](CO)O1)NCCc1ccccc1 | u | n | n | x | x | n
COc1cccc(CN(C)C[C@@H]2OCc3ccccc3-c3c(n(C)c4ccccc34)C(=O)N([C@H](C)CO)C[C@@H]2C)c1 | n | n | n | x | x | n
O=C(C[C@H]1CC[C@@H](NC(=O)Nc2ccc3c(c2)OCO3)[C@@H](CO)O1)NCc1ccc2c(c1)OCO2 | 20 | n | n | x | x | n
Nn1c(SCC(=O)Nc2cccc(S(N)(=O)=O)c2)nnc1C1CC1 | n | n | n | 70 | n | n
C[C@H]1CN([C@@H](C)CO)C(=O)c2cccc(NC(=O)NC3CCCCC3)c2O[C@@H]1CN(C)Cc1ccc(C(=O)O)cc1 | n | 25 | n | x | x | n
COc1ccc(S(=O)(=O)N(C)C[C@@H]2OCCCC[C@@H](C)Oc3ccc(NS(=O)(=O)c4ccc(C)cc4)cc3C(=O)N([C@H](C)CO)C[C@@H]2C)cc1 | u | 15 | n | x | x | n
Cc1ccc2cc(C(c3nnnn3Cc3ccccc3)N3CCc4ccccc43)c(=O)[nH]c2c1C (stereo unspecified) | x | x | x | 81 | n | x
COc1ccc2c3c(n(C)c2c1)[C@@H](CO)N(C)CC31CCN(CC2CC2)CC1 | 48 | x | x | x | x | x
SMILES | DENV2 CPE rescue | SIRT5 block | S100A4 MyoIIA | CAL PDZ FP-1 | CAL PDZ FP-2 | ERAP1 HTS inh
CC(C)c1ccc(/C=N/N2CCN(c3ccccn3)CC2)cc1 | 46.8 | n | n | n | n | n
C/C=C/c1ccc2c(c1)O[C@H](CN(C)C(=O)Cc1ccccc1)[C@H](C)CN([C@@H](C)CO)S2(=O)=O | n | n | n | x | x | n
O=C(c1ccccc1)N1CCC2CCN(CCc3ccccc3)CC21 (stereo unspecified) | n | n | n | x | x | n
CO[C@@H]1CN(C)C(=O)c2cc(NS(=O)(=O)c3ccccc3)ccc2OC[C@@H](C)N(C)C[C@H]1C | n | n | n | x | x | n
CCC(=O)Nc1ccc(S(=O)(=O)NCc2ccco2)cc1 | x | n | n | n | 144 | n
O=C(CN1CCN(Cc2ccccc2)CC1)N=Nc1c(O)[nH]c2ccccc12 | x | x | x | n | n | x
Cc1ccc(S(=O)(=O)Nc2ccc3c(c2)CC(=O)N([C@H](C)CO)C[C@@H](C)[C@H](CN(C)Cc2ccc(Oc4ccccc4)cc2)O3)cc1 | 58.5 | n | n | x | x | n
NC(Cc1ccc(C(F)(F)F)cc1)c1csc(Nc2cc(Oc3ccccc3)ncn2)n1 (stereo unspecified) | n | n | n | x | x | n
C[C@@H]1CN([C@H](C)CO)C(=O)Cc2cc(NC(=O)Nc3cccc4ccccc34)ccc2O[C@@H]1CN(C)Cc1ccccc1 | n | n | n | x | x | n
CO[C@@H](CN(C)S(=O)(=O)c1ccc(Cl)cc1)[C@H](C)CN([C@H](C)CO)S(=O)(=O)c1cccc(Cl)c1 | n | 15.6 | n | x | x | n
CN(C(=O)COC(=O)c1ccc(S(=O)(=O)N2CCOCC2)cc1)c1ccccc1 | 80.8 | n | n | 44.8 | n | n
O=C(C[C@@H]1C[C@@H]2c3cc(NC(=O)NC4CCCCC4)ccc3O[C@@H]2[C@H](CO)O1)NCCc1ccccc1 | n | 26 | n | x | x | n
C[C@H](CO)N1C[C@H](C)[C@@H](CN(C)C(=O)CN(C)C)Oc2cc(C#C[C@@H](C)O)ccc2S1(=O)=O | n | n | n | x | x | n
N#C[C@@H]1[C@H](c2ccccc2C2=CCCC2)[C@H](CO)N1C(=O)C1CCC1 | n | n | n | x | x | n
CN(C)CC(=O)Nc1ccc2c(c1)[C@H]1C[C@H](CC(=O)NC3CCCC3)O[C@@H](CO)[C@H]1O2 | n | n | n | x | x | n
Cn1c(SCc2ccccc2)nnc1-c1ccncc1 | n | n | n | x | n | n
COc1ccc(NS(=O)(=O)c2cc(NC(=O)c3cnccn3)ccc2OC)cc1Br | n | n | n | 71 | n | n
C[C@H](CO)N1C[C@H](C)[C@H](CN(C)Cc2ccccn2)Oc2ncc(-c3ccc(F)cc3)cc2C1=O | n | n | n | x | x | n
COC(=O)C(C(=O)OC)=C(/C=C/N(C)C)N(C)C | x | x | x | 46 | n | x
C[C@H]1CCCCO[C@H](CN(C)C(=O)CCCN(C)C)[C@@H](C)CN([C@@H](C)CO)C(=O)c2cc(NS(=O)(=O)c3ccc(F)cc3)ccc2O1 | 56 | n | n | x | x | n
COC(=O)c1sccc1NC(=S)N1CCN(C)CC1 | n | n | n | + | n | x
C[C@H](CO)N1C[C@H](C)[C@H](CN(C)C(=O)Nc2cccc(F)c2)Oc2ncc(C#CCN(C)C)cc2C1=O | n | n | n | x | x | n
C[C@H](CO)N1C[C@H](C)[C@H](CN(C)Cc2ccccc2)Oc2ncc(C#CCN(C)C)cc2C1=O | n | 19! | n | x | x | n
CCCC(=O)N1CCC2(CC1)CN(C(=O)Nc1ccc(F)cc1)[C@@H](CO)c1c2c2ccc(OC)cc2n1C | n | x | x | x | x | x
